# Only some compounds are listed: those with a hit (about 0.58% of all), similar ones and a draw of the others.
# OXTR agonist = human OXTR agonists, primary screen, fluorescence, CHO-OTR cells, Fluo-8 calcium; Fluo-8 calcium fluorescence; normalized: DMSO 0%, oxytocin 100%; 320,000 tested, 0.32% active; activation, % at 3 µM;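 active = activation above the mean of all tested compounds plus 3 SD, cutoff set per screening run, cut at about 20% in these data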;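 also: peak over basal fluorescence ratio from a 100 s FLIPR kinetic read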
# TRPML3 ag = human TRPML3 channel agonists, primary screen, cell-based, HEK293 TRPML3-YFP, Fluo-8 calcium fluorescence, 3 µM. activation, % at 3 µM. Mucolipin-3 (Homo sapiens), Q8TDD5. AID 1448, 2008. 220,000 tested, 0.29% active. 100% = the carbachol control signal;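 active = activation above its plate's cutoff, the mean activation of the plate's test wells plus 3 SD, cut at about 12% in these data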
# Target sequence (Q8TDD5 whole entry, looked up): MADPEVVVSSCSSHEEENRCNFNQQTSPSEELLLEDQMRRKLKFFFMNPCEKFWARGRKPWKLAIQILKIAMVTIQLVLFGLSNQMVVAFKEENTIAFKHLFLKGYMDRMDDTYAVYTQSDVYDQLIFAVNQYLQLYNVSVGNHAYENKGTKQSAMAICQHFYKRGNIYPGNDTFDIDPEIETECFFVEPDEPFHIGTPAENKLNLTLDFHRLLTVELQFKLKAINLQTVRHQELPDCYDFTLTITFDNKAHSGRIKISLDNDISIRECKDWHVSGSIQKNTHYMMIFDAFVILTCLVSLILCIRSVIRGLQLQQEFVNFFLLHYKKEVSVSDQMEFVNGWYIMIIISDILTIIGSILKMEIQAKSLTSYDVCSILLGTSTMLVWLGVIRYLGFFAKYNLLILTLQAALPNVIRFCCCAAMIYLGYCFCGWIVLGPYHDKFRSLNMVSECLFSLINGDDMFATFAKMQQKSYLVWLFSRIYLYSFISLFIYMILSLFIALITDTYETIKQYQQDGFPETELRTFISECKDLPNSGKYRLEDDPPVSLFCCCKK
#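 Test system – HEK293 line with stable expression of human TRPML3-YFP channel · Control set – carbachol 87 µM final as high control (100%), DMSO as low control (0%) · Signal – Fluo-8 calcium dye fluorescence, ex 470-495, em 515-575 nm · Incubation – 1-h 37 °C dye load, 5-s basal, 120-s post-compound reads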
# OXTR potentiate = human OXTR potentiators, primary screen, fluorescence, CHO-OTR cells, Fluo-8 calcium. 320,000 tested, 0.061% active. activation, % at 3 µM. Fluo-8 calcium fluorescence, potentiator mode; 0% = oxytocin EC15, 100% = EC100;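 active = activation above that plate's cutoff, the mean activation of tested compounds plus 3 SD, cut at about 6.6% in these data, passing the limit was not always enough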
#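 Measured by – Fluo-8 calcium dye fluorescence · Test system – human OTR in CHO cells · Dosing – one concentration, 3.0 µM compound · Controls – EC15 oxytocin alone as 0%, 75 nM oxytocin as 100% · Evaluation – normalized max/min fluorescence ratio, % activation · Timing – 6 min pre-incubation, 100 s read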
# V1aR counter = agonists of human V1a receptor, primary screen, counter-screen for OXTR agonist project, fluorescence, CHO-V1R cells; activation, % at 3 µM; 320,000 tested, 0.25% active; Fluo-8 calcium fluorescence, agonist mode; 0% DMSO, 100% 3 nM vasopressin; AID 2797, 2010; Vasopressin V1a receptor (Homo sapiens), P37288;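 active = activation above the mean activation of all tested compounds plus 3 SD, per screening run, cut at about 20% in these data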;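 also: signal is peak over basal fluorescence ratio across a 100 second FLIPR read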
# zfTRPN1 agonist = zebrafish TRPN1 channel agonists, primary screen, cell-based, HEK293, calcium fluorescence | transient receptor potential cation channel N1 (TRPN1/NompC), Danio rerio | HEK293 zebrafish TRPN1-YFP, Fluo-8 calcium fluorescence; 100% = response to 87 µM carbachol | activation, % at 3 µM | 220,000 tested, 0.18% active;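 active = activation above its plate's cutoff, the mean activation of test wells on that plate plus 3 SD, cut at about 19% in these data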
#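 Material – zebrafish TRPN1-YFP in HEK293 cells · Doses – 3 µM single point · Schedule – dye 1 h 37 °C plus 30 min RT · Signal – Fluo-8 calcium fluorescence, excitation 470-495 nm, emission 515-575 nm · Read-out – % activation versus carbachol response · Control set – carbachol high, DMSO low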
# TRPN1 counter = zebrafish TRPN1 channel agonists, counter-screen for TRPML3 agonist project, cell-based, HEK293 TRPN1-YFP, Fluo-8 calcium; shares compounds with TRPML3 ag; Fluo-8 calcium fluorescence; scaled: carbachol wells 100%, DMSO wells 0%; activation, % at 3 µM; 310 tested, 10% active; AID 1525, 2009;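 active = mean activation over replicates above a set limit taken from the earlier TRPN1 channel primary screen, cut at about 19% in these data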
# TRPML3 ag conf = human TRPML3 channel agonists, confirmation, cell-based, HEK293 TRPML3-YFP, Fluo-8 calcium, triplicate | shares compounds with TRPML3 ag | Fluo-8 calcium fluorescence; 100% set by carbachol, 0% by DMSO | activation, % at 3 µM | 310 tested, 80% active;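 active = activation above a set limit derived from the earlier primary screen, cut at about 12% in these data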
# A number is an active result; i = inactive; nt = no result shown.
SMILES,OXTR agonist,TRPML3 ag,OXTR potentiate,V1aR counter,zfTRPN1 agonist,TRPN1 counter,TRPML3 ag conf
CCN(CC)c1ccc2cc(-c3nc4ccccc4[nH]3)c(=O)oc2c1,323,55,i,288,128,nt,nt
CCC(Oc1cc(Cl)ccc1Cl)C(=O)NN1C(=O)C2C3CCC(C3=C(C)C)C2C1=O (stereo not drawn),i,33.6,i,i,i,i,73.0
COc1ccccc1C1(CC(=O)N2CCCCC2)CCOC(C(C)C)C1 (stereo not drawn),i,13.6,i,i,i,i,i
CC(c1ccccc1)C1CC(=O)N(C2CCCCC2)C1=O (stereo not drawn),i,26.6,i,i,i,i,25.4
COc1cc(S(=O)(=O)N(C)C2CCCCC2)c(C)cc1C,nt,54.0,nt,nt,i,i,63.5
O=Cc1cccn1Cc1ccccc1[N+](=O)[O-],i,i,i,i,i,nt,nt
CC(=O)Nc1ccc(-c2cn3c(n2)SCC3)cc1,i,nt,i,i,nt,nt,nt
O=C(COc1ccccc1C(=O)O)Nc1nc2ccc([N+](=O)[O-])cc2s1,i,14.2,i,i,i,21.9,i
CCC(C)(C(=O)NC1CCCCC1)N(C(=O)Cc1cccs1)c1ccccc1 (stereo not drawn),22.9,i,i,i,i,nt,nt
Cc1ccc(S(=O)(=O)N(C)c2ccccc2)cc1,i,16.6,i,i,i,i,i
CCOc1ccc(NC(=O)COC(=O)C23CC4CC(CC(C4)C2)C3)c([N+](=O)[O-])c1,i,i,i,i,i,nt,nt
Cc1oc(-c2ccccc2Cl)nc1CN(C)C(C)c1ccon1 (stereo not drawn),i,i,i,i,i,nt,nt
COc1ccc(/C=C(/NC(=O)c2ccccc2)C(=O)N2CCOCC2)cc1OC,i,nt,i,i,nt,nt,nt
O=C1C(Cl)=C(N2CCN(Cc3ccccc3)CC2)C(=O)N1Cc1ccccc1,i,20.3,i,i,i,i,25.5
CC(=O)N1CCN(c2ccccc2NC(=O)COc2ccccc2C)CC1,i,i,i,i,i,nt,nt
COc1ccc(N=Nc2nc3cc(Br)c(Br)cc3n2C)c(OC)c1,i,20,i,i,25,nt,nt
COc1cc(/C=N/NC(=O)c2nnn(-c3nonc3N)c2C(C)C)ccc1OCc1ccc(F)cc1,i,nt,i,i,nt,nt,nt
CCOc1ccc(NS(=O)(=O)c2ccc(C(=O)NCc3ccncc3)cc2)cc1,i,nt,i,i,nt,nt,nt
Cc1ccccc1OCC(=O)Nc1ccccc1N1CCOCC1,i,47.2,i,i,i,i,56.6
Cc1ccc(CCNC(=O)CN2C(=O)COc3ccc(S(=O)(=O)N4CCOCC4)cc32)cc1,i,nt,i,i,nt,nt,nt
OC(CNC1CCCc2ccccc21)COc1ccc2ccccc2c1 (stereo not drawn),i,i,i,i,i,nt,nt
Cn1c2c(c(=O)n(C)c1=O)C(c1ccccc1OC(F)F)C1=C(CCCC1=O)N2 (stereo not drawn),i,i,i,i,i,nt,nt
Cc1cc(C)cc(C(=O)NCC(=O)OCC(=O)N2CCN(S(=O)(=O)c3ccc4ccccc4c3)CC2)c1,i,i,i,i,i,nt,nt
Cc1ccc(-c2oc3ccccc3c(=O)c2O)cc1,i,i,i,i,i,nt,nt
CCC(C)(C(=O)NC1CCCC1)N(Cc1cccs1)C(=O)Cc1cccs1 (stereo not drawn),i,i,i,i,i,nt,nt
SMILES,OXTR agonist,TRPML3 ag,OXTR potentiate,V1aR counter,zfTRPN1 agonist,TRPN1 counter,TRPML3 ag conf
CN=C1SC(CC(=O)NCCc2ccc(OC)c(OC)c2)C(=O)N1C (stereo not drawn),34,i,i,47,i,nt,nt
COc1cc(/C=C2\SC(=S)N(Nc3ncc(C(F)(F)F)cc3Cl)C2=O)ccc1O,23.9,12.8,i,39.5,i,28.8,14.9
N#CC(C#N)=C(Nc1ccc(F)cc1)SCc1cccc(Br)c1,i,21,i,i,25,nt,nt
COc1ccc(C(=O)NNC(=O)c2ccc(S(=O)(=O)N3CCCCC3)cc2)cc1,i,i,i,i,i,nt,nt
CC(=O)Nc1ccc(S(=O)(=O)Oc2cccc(N3C(=O)C4CC=CCC4C3=O)c2)cc1 (stereo not drawn),i,i,i,i,i,nt,nt
COc1ccc2[nH]c(CN3CCC(n4nccc4NC(=O)C4CC4)CC3)c(C)c2c1,i,nt,i,i,nt,nt,nt
CCN(CC)c1ccc2cc(-c3nnc(-c4ccccc4)o3)c(=O)oc2c1,42.2,12.4,i,50.2,i,247.6,177.2
CC1=C(C)/C(=N\OS(=O)(=O)c2ccc(C)cc2)C=CC1=O,i,13.9,i,i,i,i,14.3
COc1cc(/C=C(\C#N)c2nc3ccccc3o2)ccc1O,30,16,i,24,66,nt,nt
O=C(CSc1ccc2nnc(CCNC(=O)c3ccccc3)n2n1)NCc1ccco1,i,nt,i,i,nt,nt,nt
Cc1ccccc1OCC(=O)Nc1cc(S(=O)(=O)N2CCCCC2)ccc1N1CCN(C)CC1,i,20.8,i,i,i,i,22.8
Cc1ccc(-n2nc3c(Cl)nnc(C)c3c2C)cc1,i,12.6,i,i,i,i,i
Cc1ccc(/C=C/C(=O)OC(C)C(=O)NC2CCCCC2C)o1 (stereo not drawn),i,nt,i,i,nt,nt,nt
CCCN(CCC)S(=O)(=O)c1ccc(C(=O)N2CCCc3ccccc32)cc1,i,133.3,i,i,i,i,104.0
Cc1nnsc1C(=O)N/N=C/c1ccc2ccccc2c1O,67,i,i,47,i,nt,nt
O=c1ccc2[n+]([O-])c3ccc(O)cc3oc-2c1,nt,27,nt,nt,48,nt,nt
CN(C)S(=O)(=O)c1cc([N+](=O)[O-])ccc1N1CCCCCC1,i,16.0,i,i,i,i,14.5
Cc1ccc(N(C)S(=O)(=O)c2ccc(C)cc2)cc1,i,48.6,i,i,i,i,25.4
CC(=O)c1ccc(NC(=S)NC(C)c2ccc(Cl)cc2Cl)cc1 (stereo not drawn),24.9,13.6,i,23.8,i,i,i
CN(CCC#N)C(=O)COC(=O)C1c2ccccc2Oc2ccccc21,i,nt,i,i,nt,nt,nt
CCOc1ccc(NS(=O)(=O)c2ccc(C(=O)NCC3(N4CCCCC4)CCCCC3)cc2)cc1,36,nt,i,25,nt,nt,nt

# Compound activity (PubChem)
